# Experimental data as given in ChEMBL document CHEMBL4390647, “Efficient click chemistry towards novel 1H-1,2,3-triazole-tethered 4H-chromene-d-glucose conjugates: Design, synthesis and evaluation of in vitro antibacterial, MRSA and antifungal activities” (Eur J Med Chem, 2019).
# Assays:
# [1] = test system: Bacillus subtilis; assay: Antibacterial activity against Bacillus subtilis ATCC 11774 after 18 to 20 hrs by microbroth dilution method; format: functional
# Procedure, shortened: (§1)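 Inoculum from a 4–6-h broth adjusted to 0.5 McFarland, final 5 × 10⁵ CFU/mL. Incubation at 35°C for 18–20 h. MIC taken as the lowest concentration giving complete inhibition of visible growth; three experiments.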
# [2] = test system: Staphylococcus aureus; assay: Antibacterial activity against Staphylococcus aureus ATCC 11632 after 18 to 20 hrs by microbroth dilution method; format: functional; procedure, shortened: as §1
# [3] = test system: Staphylococcus epidermidis; assay: Antibacterial activity against Staphylococcus epidermidis ATCC 12228 after 18 to 20 hrs by microbroth dilution method; format: functional; procedure, shortened: as §1
# [4] = test system: Escherichia coli; assay: Antibacterial activity against Escherichia coli ATCC 25922 measured after 18 to 20 hrs by microbroth dilution method; format: functional; procedure, shortened: as §1
# [5] = test system: Klebsiella pneumoniae; assay: Antibacterial activity against measured after Klebsiella pneumoniae ATCC 4352 measured after 18 to 20 hrs by microbroth dilution method; format: functional; procedure, shortened: as §1
# [6] = test system: Pseudomonas aeruginosa; assay: Antibacterial activity against Pseudomonas aeruginosa […] measured after 18 to 20 hrs by microbroth dilution method; format: functional; procedure, shortened: as §1
# [7] = test system: Salmonella typhimurium; assay: Antibacterial activity against Salmonella typhimurium ATCC 14028 measured after 18 to 20 hrs by microbroth dilution method; format: functional, Salmonella enterica subsp. enterica serovar Typhimurium; details: Salmonella enterica; procedure, shortened: as §1
# [8] = test system: Staphylococcus aureus; assay: Antibacterial activity against Staphylococcus aureus MRSA198 clinical isolate-3 measured after 18 to 20 hrs by microbroth dilution method; format: functional; details: MRSA198 isolate-3
# [9] = test system: Aspergillus niger; assay: Antifungal activity against Aspergillus niger ATCC 439 measured after 72 hrs by agar dilution method; format: functional; details: ATCC 439, 72 h
# Procedure, shortened: (§2)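 Agar dilution on Sabouraud dextrose agar, with compounds at […] to 0.78 μM in twofold steps. Fungal suspensions at 10 CFU/mL as printed were applied to the compound-containing plates. Incubation at 35°C; MIC read after 72 h. Three experiments.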
# [10] = test system: Aspergillus flavus; assay: Antifungal activity against Aspergillus flavus ATCC 204304 measured after 72 hrs by agar dilution method; format: functional; details: ATCC 204304, 72 h; procedure, shortened: as §2
# [11] = test system: Candida albicans; assay: Antifungal activity against Candida albicans ATCC 7754 after 72 hrs by agar dilution method; format: functional; details: ATCC 7754, 72 h; procedure, shortened: as §2
# [12] = test system: Saccharomyces cerevisiae; assay: Antifungal activity against Saccharomyces cerevisiae SH 20 after 72 hrs by agar dilution method; format: functional; details: SH 20, 72 h; procedure, shortened: as §2
# [13] = Cytotoxicity against mouse RAW264.7 cells assessed as growth inhibition at 50 ug/mL after 120 hrs by MTT assay relative to control; format: cell-based; details: read-out: GI
# Procedure, shortened: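 RAW 264.7 mouse macrophages were seeded at 25,000 cells/well and left to attach overnight. Compound in DMSO was added from a 200× concentrate, in duplicate wells, to a 50 μg/mL test level; DMSO served as control. Exposure 120 h at 37°C in 5% CO₂. MTT (4 mg/mL in PBS) was added for 4 h, formazan dissolved in DMSO, and absorbance read at 560 nm. Viability expressed as % of untreated cells, mean ± SE of at least three independent experiments.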
# [14] = test system: Staphylococcus aureus; assay: Antibacterial activity against Staphylococcus aureus MRSA198 clinical isolate-1 measured after 18 to 20 hrs by microbroth dilution method; format: functional; details: MRSA198 isolate-1
# [15] = test system: Staphylococcus aureus; assay: Antibacterial activity against Staphylococcus aureus MRSA198 clinical isolate-2 measured after 18 to 20 hrs by microbroth dilution method; format: functional; details: MRSA198 isolate-2
MIC [1] [µM],MIC [2] [µM],MIC [3] [µM],MIC [4] [µM],MIC [5] [µM],MIC [6] [µM],MIC [7] [µM],MIC [8] [µM],MIC [9] [µM],MIC [10] [µM],MIC [11] [µM],MIC [12] [µM],MIC [14] [µM],MIC [15] [µM],Compound,"inhibition at 120 h, 50 ug/mL [13] [%]"
200,400,100,200,6.25,400,100,400,400,1.56,400,25,,,COc1cccc(C2C(C#N)=C(N)Oc3cc(OCc4cn([C@@H]5O[C@H](COC(C)=O)[C@@H](OC(C)=O)[C@H](OC(C)=O)[C@H]5OC(C)=O)nn4)ccc32)c1 (stereo not given in full),25.1
100,100,,12.5,,1.56,50,200,,12.5,12.5,100,400,400,CC(=O)OC[C@H]1O[C@@H](n2cc(COc3ccc4c(c3)OC(N)=C(C#N)C4c3ccc(N(C)C)cc3)nn2)[C@H](OC(C)=O)[C@@H](OC(C)=O)[C@@H]1OC(C)=O (stereo not given in full),19.6
25,50,200,200,,6.25,50,100,200,200,25,,200,200,CC(=O)OC[C@H]1O[C@@H](n2cc(COc3ccc4c(c3)OC(N)=C(C#N)C4c3cccc(Cl)c3Cl)nn2)[C@H](OC(C)=O)[C@@H](OC(C)=O)[C@@H]1OC(C)=O (stereo not given in full),23.8
50,1.56,25,,12.5,,50,6.25,400,,12.5,50,1.56,1.56,COc1ccc(C2C(C#N)=C(N)Oc3cc(OCc4cn([C@@H]5O[C@H](COC(C)=O)[C@@H](OC(C)=O)[C@H](OC(C)=O)[C@H]5OC(C)=O)nn4)ccc32)c(OC)c1 (stereo not given in full),12.4
6.25,100,400,200,1.56,6.25,50,200,,50,3.12,12.5,400,400,CC(=O)OC[C@H]1O[C@@H](n2cc(COc3ccc4c(c3)OC(N)=C(C#N)C4c3ccc(C(C)C)cc3)nn2)[C@H](OC(C)=O)[C@@H](OC(C)=O)[C@@H]1OC(C)=O (stereo not given in full),17.9
50,400,400,12.5,400,400,200,400,100,3.12,400,3.12,,,CC(=O)OC[C@H]1O[C@@H](n2cc(COc3ccc4c(c3)OC(N)=C(C#N)C4c3ccc(C)cc3)nn2)[C@H](OC(C)=O)[C@@H](OC(C)=O)[C@@H]1OC(C)=O (stereo not given in full),19.6
3.12,3.12,3.12,1.56,1.56,1.56,1.56,,,,,,,,O=C(O)c1cn(C2CC2)c2cc(N3CCNCC3)c(F)cc2c1=O [CIPROFLOXACIN],
400,400,400,400,400,400,400,,,,,,,,COc1cccc(OC)c1C(=O)N[C@@H]1C(=O)N2[C@@H]1SC(C)(C)[C@@H]2C(=O)O [METHICILLIN],
12.5,25,200,200,,100,1.56,12.5,200,12.5,1.56,12.5,12.5,12.5,COc1ccc(C2C(C#N)=C(N)Oc3cc(OCc4cn([C@@H]5O[C@H](COC(C)=O)[C@@H](OC(C)=O)[C@H](OC(C)=O)[C@H]5OC(C)=O)nn4)ccc32)cc1 (stereo not given in full),29.6
